ChEMBL document CHEMBL1133565 (J Med Chem, 2000)
pIC50, pKi: −log10 of the molar value.

How the values were obtained:
[1] = target: T1, Sodium-dependent serotonin transporter (Homo sapiens, UniProt P31645); assay: Binding affinity against cloned serotonin human transporter using 40-80 PM [125I]RTI
In short: (§1)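 Membranes from cells expressing recombinant human transporters: DAT in C6 cells, later HEK293; SERT and NET in HEK293. Cells lysed (2 mM HEPES, 1 mM EDTA), spun at 30000g, resuspended in 0.32 M sucrose, about 15 µg protein. GF/C filtration. Duplicates; IC50 converted to Ki by Cheng-Prusoff.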
Target sequence in this assay (P31645 whole entry): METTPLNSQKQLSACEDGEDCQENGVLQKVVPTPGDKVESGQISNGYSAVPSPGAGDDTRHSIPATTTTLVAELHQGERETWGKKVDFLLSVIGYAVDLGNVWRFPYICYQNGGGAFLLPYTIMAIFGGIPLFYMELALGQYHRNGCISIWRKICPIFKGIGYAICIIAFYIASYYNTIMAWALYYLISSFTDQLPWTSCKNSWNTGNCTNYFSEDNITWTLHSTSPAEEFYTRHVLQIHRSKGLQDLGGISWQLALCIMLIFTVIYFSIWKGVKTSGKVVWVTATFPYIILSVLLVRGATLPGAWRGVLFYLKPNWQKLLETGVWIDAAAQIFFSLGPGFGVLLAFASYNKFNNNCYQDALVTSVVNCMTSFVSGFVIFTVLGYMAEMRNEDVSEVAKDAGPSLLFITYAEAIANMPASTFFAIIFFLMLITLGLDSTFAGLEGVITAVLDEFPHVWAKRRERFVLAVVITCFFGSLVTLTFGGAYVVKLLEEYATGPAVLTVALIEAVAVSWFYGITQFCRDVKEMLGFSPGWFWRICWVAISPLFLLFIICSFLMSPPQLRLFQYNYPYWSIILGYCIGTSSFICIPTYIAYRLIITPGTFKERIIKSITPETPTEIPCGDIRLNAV

[2] = target: T2, Sodium-dependent dopamine transporter (Homo sapiens, UniProt Q01959); assay: Binding affinity against cloned human dopamine transporter using 40-80 pM [125I]RTI.; in short: as §1
T2 sequence (Q01959 whole entry): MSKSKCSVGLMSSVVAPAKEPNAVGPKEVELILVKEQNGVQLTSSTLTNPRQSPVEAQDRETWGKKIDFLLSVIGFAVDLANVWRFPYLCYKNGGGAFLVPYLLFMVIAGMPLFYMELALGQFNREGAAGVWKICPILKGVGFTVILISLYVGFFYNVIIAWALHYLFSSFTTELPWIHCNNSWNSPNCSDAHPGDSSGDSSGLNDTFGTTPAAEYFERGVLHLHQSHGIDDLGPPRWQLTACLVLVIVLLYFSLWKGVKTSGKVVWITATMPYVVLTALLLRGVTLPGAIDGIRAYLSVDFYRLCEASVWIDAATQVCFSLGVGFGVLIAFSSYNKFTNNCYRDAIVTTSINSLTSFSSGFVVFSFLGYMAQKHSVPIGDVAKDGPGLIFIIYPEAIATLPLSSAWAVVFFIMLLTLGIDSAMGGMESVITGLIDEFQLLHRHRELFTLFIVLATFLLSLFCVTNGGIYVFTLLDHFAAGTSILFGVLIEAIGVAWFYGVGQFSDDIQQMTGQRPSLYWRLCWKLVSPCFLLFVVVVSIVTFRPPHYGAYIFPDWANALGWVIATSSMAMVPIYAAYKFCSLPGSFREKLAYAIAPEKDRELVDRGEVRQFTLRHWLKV

[3] = target: T1, Sodium-dependent serotonin transporter; assay: Ratio of serotonin uptake to serotonin binding
Target sequence in this assay (P31645 whole entry, looked up): as the sequence (P31645 whole entry) above

[4] = target: T3, Sodium-dependent noradrenaline transporter (Homo sapiens, UniProt P23975); assay: Binding affinity against norepinephrine cloned human transporter using 40-80 pM [125I]RTI
Target sequence in this assay (P23975 whole entry): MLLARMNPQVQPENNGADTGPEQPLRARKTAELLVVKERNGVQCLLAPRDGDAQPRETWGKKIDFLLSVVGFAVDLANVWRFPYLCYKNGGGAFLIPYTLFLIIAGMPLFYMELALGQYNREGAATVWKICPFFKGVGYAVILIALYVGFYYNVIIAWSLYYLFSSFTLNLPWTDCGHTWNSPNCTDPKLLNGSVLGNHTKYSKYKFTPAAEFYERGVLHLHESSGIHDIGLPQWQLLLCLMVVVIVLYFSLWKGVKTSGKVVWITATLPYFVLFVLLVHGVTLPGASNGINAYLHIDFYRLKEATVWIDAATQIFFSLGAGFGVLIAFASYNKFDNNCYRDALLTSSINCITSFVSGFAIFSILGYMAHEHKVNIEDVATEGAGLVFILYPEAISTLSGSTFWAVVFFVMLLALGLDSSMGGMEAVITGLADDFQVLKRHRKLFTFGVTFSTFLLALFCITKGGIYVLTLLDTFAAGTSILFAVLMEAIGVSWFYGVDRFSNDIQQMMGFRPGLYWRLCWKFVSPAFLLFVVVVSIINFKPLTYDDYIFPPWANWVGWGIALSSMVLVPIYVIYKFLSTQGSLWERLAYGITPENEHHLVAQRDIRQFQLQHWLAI

[5] = target: T2, Sodium-dependent dopamine transporter; assay: Inhibition of reuptake of [3H]DA (20 nM) by dopamine transporter
In short: (§2)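 Uptake used whole confluent cells: hSERT in HEK293; hDAT in C6, later HEK293. Cells were washed and scraped in PBS at 25 °C, then preincubated 10 min with drug in Krebs HEPES at 25 °C. [3H]5HT or [3H]DA was added at 20 nM final for 10 min, then filtered on 0.05% polyethylenimine-soaked filters. Six drug concentrations, each in triplicate.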

[6] = target: Monoamine transporters; serotonin & dopamine (Homo sapiens) (UniProt P31645+Q01959); assay: Ratio of inhibition of serotonin uptake to inhibition of dopamine uptake; assay type: protein assay
Chain of Monoamine transporters; serotonin & dopamine (Homo sapiens) (P31645 whole entry, looked up): as the sequence (P31645 whole entry) above
Chain of Monoamine transporters; serotonin & dopamine (Homo sapiens) (Q01959 whole entry, looked up): as the sequence (Q01959 whole entry) above

[7] = target: T2, Sodium-dependent dopamine transporter; assay: Ratio of dopamine uptake to dopamine binding
[8] = target: T1, Sodium-dependent serotonin transporter; assay: Inhibition of reuptake of [3H]5-HT (20 nM) by serotonin transporter; in short: as §2
Target sequence in this assay (P31645 whole entry): as the sequence (P31645 whole entry) above

[9] = target: T3, Sodium-dependent noradrenaline transporter; assay: Inhibition of reuptake of [3H]-NE (20 nM) by norepinephrine transporter
Target sequence in this assay (P23975 whole entry): as the sequence (P23975 whole entry) above

[10] = Effective dose for generalization to 10 mg/kg cocaine in rat (value is standard error of the population of 88 independent determinations); assay type: functional
[11] = species on record: Mus musculus; assay: Effective dose on 8 hr locomotor assay in mice (value is standard error of the population of 72 independent determinations); assay type: functional
In short: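 Groups of 8 nonhabituated male Swiss-Webster mice (Hsd:ND4, 2-3 months), dosed ip in 0.9% saline vehicle just before testing. Horizontal photobeam breaks counted in 10-min bins for 8 h from 0800 h, one mouse per chamber.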

[12] = target: T3, Sodium-dependent noradrenaline transporter; assay: Ratio of norepinephrine uptake to norepinephrine binding
Target sequence in this assay (P23975 whole entry, looked up): as the sequence (P23975 whole entry) above

Structure (SMILES)	pKi [1]	pKi [2]	Ratio [3]	pKi [4]	pIC50 [5]	Ratio [6]	Ratio [7]	pIC50 [8]	pIC50 [9]	ED50 [10] [mg/kg]	ED50 [11] [mg/kg]	Ratio [12]
CC(C)N(C)[C@H]1C[C@@H](c2ccc(Cl)c(Cl)c2)c2ccccc21	7.14	6.17	25	6.19	6.02	1.9	1.4	5.74	5.74			
CC(C)N(C)[C@@H]1C[C@@H](c2ccc(Cl)c(Cl)c2)c2ccccc21	7.36	6.74	34	6.59	6.72	7.9	1.1	5.82	6.38	3.3	2.9	
CN(C)[C@@H]1C[C@@H](c2ccc(Cl)c(Cl)c2)c2ccccc21 (stereo in doubt; (-)) [listing 1 of 2 here]	8.44	7.42		6.89	6.19			6.89	6.89			
CN(C)[C@H]1C[C@@H](c2ccc(Cl)c(Cl)c2)c2ccccc21 (relative stereo)	8.62	7.20	2.3	6.82	6.26	0.01	8.7	8.26	7.07			
CC(C)(C)N[C@H]1C[C@@H](c2ccc(Cl)c(Cl)c2)c2ccccc21 (relative stereo)	5.77	6.19		5.96	5.82		2.3	< 5.00	5.74			1.6
CN([C@@H]1C[C@@H](c2ccc(Cl)c(Cl)c2)c2ccccc21)C(C)(C)C (relative stereo)	5.33	6.05		6.36	5.57		3	< 5.00	6.00			
CCN[C@H]1C[C@@H](c2ccc(Cl)c(Cl)c2)c2ccccc21	8.33	6.85	4		6.00	0.02	11	7.72	6.77			
CN(Cc1ccccc1)[C@H]1C[C@@H](c2ccc(Cl)c(Cl)c2)c2ccccc21 (relative stereo)	6.52	< 5.00	2.3	< 5.00				6.15	< 5.00			
CC(C)N[C@H]1C[C@@H](c2ccc(Cl)c(Cl)c2)c2ccccc21 (relative stereo)	6.89	6.35	2.3	5.46	5.85	0.21	3.1	6.52	5.82			0.43
CCN(C)[C@H]1C[C@@H](c2ccc(Cl)c(Cl)c2)c2ccccc21 (relative stereo)	7.89	6.18	5.5	5.62	6.28	0.14	0.8	7.14	5.36			1.8
CCCN[C@@H]1C[C@@H](c2ccc(Cl)c(Cl)c2)c2ccccc21 (relative stereo)	6.89	6.66	3.7	7.26	7.28	9.1	0.24	6.32	6.89	2.3	8.1	2.4
CN(C)[C@@H]1C[C@@H](c2ccc(Cl)c(Cl)c2)c2ccccc21.O=C(O)/C=C\C(=O)O (relative stereo)	9.48	7.72		7.02	6.70			7.19	7.47	1.3	2.4	
CCCN[C@H]1C[C@@H](c2ccc(Cl)c(Cl)c2)c2ccccc21 (relative stereo)	6.30	6.55	2.6	6.27	6.21	2.1	2.2	5.89	6.20			1.2
CN([C@H]1C[C@@H](c2ccc(Cl)c(Cl)c2)c2ccccc21)C(C)(C)C (relative stereo)	< 5.00	5.55		5.66	< 5.00				< 5.00			
CC(C)(C)N[C@@H]1C[C@@H](c2ccc(Cl)c(Cl)c2)c2ccccc21 (relative stereo)	6.13	6.89	4.2	6.82	6.43	8.4	2.8	5.51	6.51		> 28	2.1
COC(=O)[C@H]1[C@@H](OC(=O)c2ccccc2)C[C@@H]2CC[C@H]1N2C [COCAINE]										3.61	7.92	
CN(Cc1ccccc1)[C@@H]1C[C@@H](c2ccc(Cl)c(Cl)c2)c2ccccc21 (relative stereo)	6.74	6.92	21	5.55	6.26	6.7	4.6	5.43	5.80		5.7	
Clc1ccc([C@@H]2C[C@H](NCc3ccccc3)c3ccccc32)cc1Cl (relative stereo)	5.68	5.96		5.32	5.28			< 5.00	< 5.00			
CN(C)[C@@H]1C[C@@H](c2ccc(Cl)c(Cl)c2)c2ccccc21 (stereo in doubt; (-)) [listing 2 of 2 here]						0.02	17					
CN(C)[C@@H]1C[C@@H](c2ccc(Cl)c(Cl)c2)c2ccccc21 (stereo in doubt; (+)) [listing 1 of 2 here]	10.22	8.06		7.28	6.92			8.20	7.68		0.96	
CN(C)[C@@H]1C[C@@H](c2ccc(Cl)c(Cl)c2)c2ccccc21 (relative stereo)			200			0.033	11					
CN(C)[C@@H]1C[C@@H](c2ccc(Cl)c(Cl)c2)c2ccccc21 (stereo in doubt; (+)) [listing 2 of 2 here]			110			0.053	14					
CCCN(C)[C@@H]1C[C@@H](c2ccc(Cl)c(Cl)c2)c2ccccc21 (relative stereo)	7.04	6.60	2.1	6.40	6.47	0.56	1.4	6.72	6.19	1.5	1.7	1.6
CCN(C)[C@@H]1C[C@@H](c2ccc(Cl)c(Cl)c2)c2ccccc21 (relative stereo)	7.80	7.41	1.5	6.60	6.57	0.089	6.9	7.62	6.82		2.7	0.6
CC(C)N[C@@H]1C[C@@H](c2ccc(Cl)c(Cl)c2)c2ccccc21	7.03	7.49	2.6	6.96	7.29	4.7	1.6	6.62	7.12		3.1	0.68
CN[C@@H]1C[C@@H](c2ccc(Cl)c(Cl)c2)c2ccccc21 (relative stereo) [(R,S)-INDATRALINE]											1.2	
CCCN(C)[C@H]1C[C@@H](c2ccc(Cl)c(Cl)c2)c2ccccc21 (relative stereo)	6.70		4	5.70	6.00	0.8	0.83	6.09	6.27			0.27
Clc1ccc([C@@H]2C[C@@H](NCc3ccccc3)c3ccccc32)cc1Cl (relative stereo)	6.42	7.10		6.34	6.89		1.6	< 5.00	5.59		> 20	
CCN[C@@H]1C[C@@H](c2ccc(Cl)c(Cl)c2)c2ccccc21 (relative stereo)	8.70	8.09	6.5	7.32	7.21	0.21	7.5	7.89	7.55		1	
